# Data from ChEMBL document CHEMBL3792332, “Novel chromone and xanthone derivatives: Synthesis and ROS/RNS scavenging activities” (Eur J Med Chem, 2016).
# Tests used:
# Assay type in all cases: physicochemical
# [1] = Antioxidant activity assessed as inhibition of singlet oxygen induced oxidation of non-fluorescent DHR to fluorescent rhodamine 123 at 37 degC measured after 30 mins by fluorimetric method; conditions: for inhibition (INH): 0.5 h
# Outline: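 Singlet oxygen generated by thermal decomposition of NDPO2 at 37 °C. DHR oxidation to rhodamine 123 read fluorimetrically after 30 min incubation. Compounds in DMSO, final 0.3125–20 μM for chromones and 0.625–80 μM for xanthones. IC50 from % inhibition curves, 5–7 concentrations in triplicate, ≥4 independent experiments.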
# [2] = Antioxidant activity assessed as inhibition of superoxide induced reduction of NBT measured for 2 mins by UV-visible spectrophotometric method; conditions: for inhibition (INH): 2 min
# Outline: (§1)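 Superoxide produced by the NADH/PMS/O2 system at room temperature. NBT reduction followed at 560 nm over 2 min. Compounds in DMSO at final 25–200 μM. IC50 from % inhibition vs concentration curves, at least four independent experiments in triplicate. The single-concentration line is % inhibition at the top concentration.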
# [3] = Antioxidant activity assessed as inhibition of H2O2 induced lucigenin oxidation at 37 degC
# Outline: (§2)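 H2O2 scavenging by chemiluminescence: H2O2-induced lucigenin oxidation, signal recorded immediately after the plate enters the reader. Compounds in DMSO at final 31.25–1000 μM, 37 °C. IC50 from % inhibition vs concentration curves (5–7 concentrations in triplicate, at least four independent experiments). Single-concentration line gives % effect at the top concentration. Quercetin as positive control.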
# [4] = Antioxidant activity assessed as inhibition of peroxynitrite induced oxidation of the non-fluorescent dihydrorhodamine 123 to the fluorescent rhodamine 123 after 2 mins by fluorimetric method; conditions: for inhibition (INH): 2 min
# Outline: (§3)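 Peroxynitrite (synthesized in-house) oxidizes DHR to rhodamine 123; fluorescence read after 2 min at 37 °C. Compounds in DMSO at final 0.156–5 μM. A parallel set was run with 25 mM NaHCO3 to mimic physiological CO2. IC50 from inhibition curves, 5–7 concentrations in triplicate, ≥4 independent experiments.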
# [5] = Antioxidant activity assessed as inhibition of NO-induced oxidation of non-fluorescent DAF-2 to the fluorescent triazolofluorescein after 30 mins by fluorimetric method; conditions: for inhibition (INH): 0.5 h
# Outline: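 •NO released from NOC-5; oxidation of DAF-2 to DAF-2T read fluorimetrically (ex 485/em 528 nm) after 30 min at 37 °C. Compounds in DMSO at final 0.25–8 μM. IC50 derived from % inhibition vs concentration curves, 5–7 concentrations in triplicate, at least four independent experiments.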
# [6] = Antioxidant activity assessed as inhibition of HOCl-induced oxidation of DHR to rhodamine 123 at 37 degC by fluorimetric method
# Outline: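 HOCl made daily by adjusting 1% NaOCl to pH 6.2 with 10% H2SO4. HOCl-induced DHR oxidation to rhodamine 123 read immediately at ex 480/em 528 nm, 37 °C. Compounds in ethanol, final 6.25–400 μM. IC50 from inhibition curves, 5–7 concentrations in triplicate, ≥4 independent experiments.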
# [7] = Antioxidant activity assessed as inhibition of peroxynitrite induced oxidation of the non-fluorescent dihydrorhodamine 123 to the fluorescent rhodamine-123 in presence of NaHCO3 after 2 mins by fluorimetric method; outline: as §3
# [8] = Antioxidant activity assessed as inhibition of H2O2 induced lucigenin oxidation at 1000 uM at 37 degC; outline: as §2
# [9] = Antioxidant activity assessed as inhibition of superoxide induced reduction of NBT measured for 2 mins at 200 uM by UV-visible spectrophotometric method; outline: as §1
IC50 [1] [µM],inhibition (INH) [1],IC50 [2],IC50 [3] [µM],inhibition (INH) [3],IC50 [4] [µM],inhibition (INH) [4],IC50 [5] [µM],inhibition (INH) [5],IC50 [6] [µM],inhibition (INH) [6],IC50 [7] [µM],inhibition (INH) [2],IC50 ([2]; read-out: IC50) [µM],inhibition (INH) [8] [%],inhibition (INH) [9] [%],SMILES
1.1,Dose-dependent effect,ND(Insoluble),125,Dose-dependent effect,0.34,Dose-dependent effect,1.23,Dose-dependent effect,94,Dose-dependent effect,0.4,–,–,–,–,O=c1cc(/C=C/C=C/c2ccc(O)c(O)c2)oc2cccc(O)c12
10,Dose-dependent effect,–,658,Dose-dependent effect,0.57,Dose-dependent effect,1.5,Dose-dependent effect,96,Dose-dependent effect,0.56,Dose-dependent effect,80,–,–,O=c1c2c(O)cccc2oc2cccc(-c3ccc(O)c(O)c3)c12
4.4,Dose-dependent effect,–,–,–,0.51,Dose-dependent effect,1.99,Dose-dependent effect,158,Dose-dependent effect,0.35,Dose-dependent effect,55,12,–,O=c1c2ccccc2oc2cccc(-c3ccc(O)c(O)c3)c12
7.3,Dose-dependent effect,–,518,Dose-dependent effect,0.39,Dose-dependent effect,1.08,Dose-dependent effect,31,Dose-dependent effect,0.66,Dose-dependent effect,61,–,–,O=c1c2ccc(O)cc2oc2cccc(-c3ccc(O)c(O)c3)c12

# Second part, the compound before the results:
SMILES,IC50 [1] [µM],inhibition (INH) [1],IC50 [2],IC50 [3] [µM],inhibition (INH) [3],IC50 [4] [µM],inhibition (INH) [4],IC50 [5] [µM],inhibition (INH) [5],IC50 [6] [µM],inhibition (INH) [6],IC50 [7] [µM],inhibition (INH) [2],IC50 ([2]; read-out: IC50) [µM],inhibition (INH) [8] [%],inhibition (INH) [9] [%]
O=c1cc(/C=C/C=C/c2ccc(O)c(O)c2)oc2ccccc12,1.3,Dose-dependent effect,ND(Insoluble),143,Dose-dependent effect,0.33,Dose-dependent effect,0.82,Dose-dependent effect,32,Dose-dependent effect,0.34,–,–,–,–
O=c1cc(/C=C/C=C/c2ccc(O)c(O)c2)oc2cc(O)ccc12,1.6,Dose-dependent effect,–,121,Dose-dependent effect,0.29,Dose-dependent effect,1.42,Dose-dependent effect,17,Dose-dependent effect,0.3,–,–,–,36
O=c1c(O)c(-c2ccc(O)c(O)c2)oc2cc(O)cc(O)c12 [QUERCETIN],1.5,–,–,1340,–,0.45,–,0.77,–,2.4,–,0.68,–,60,–,–
